Source: PubChem BioAssay
Results filed as inconclusive are left out. Active and inactive are the calls of the source.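 Rule for the calls, unless noted: active = viability increase at or above a cutoff of the median across tested compounds plus 3 SD (cut at about 8.5% in these data, passing the limit was not always enough); inconclusive = some gains above the cutoff, reason not given; inactive = the rest.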

How the values were obtained:
[1] = OD615 S. cerevisiae growth inhibition, permissive medium, pilot counter-assay, permissive growth control for S. cerevisiae lifespan shortening project (AID 705;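 active = growth inhibition above 25% in both replicates, a cutoff set 3 SD above the mean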); details: OD615, 24 h, at 10 µM, hits give high values
How it was run: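 Material: engineered DeaD yeast; compound dosing: one dose 10 µM, DMSO 0.25% final; measure: yeast growth inhibition indicated by reduced 24 h OD615; detection: OD615 turbidity read; incubation: cells pre-grown 4 h, then 24 h compound exposure, 30 °C humidified; medium: permissive synthetic complete medium with raffinose and galactose carbon sources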

[2] = Restrictive medium S. cerevisiae growth inhibition, OD615, pilot screen of yeast lifespan reduction project, restrictive growth control (AID 706;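 active = growth inhibition above a set limit, 3 SD over mean compound inhibition, in both replicates, cut at about 43% in these data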;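 note: modified DeaD lifespan yeast strain shifted to restrictive glucose medium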); details: OD615, 48 h, at 10 µM, hits give high values
How it was run: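 material = engineered S. cerevisiae DeaD strain | medium = glucose-based CSMM-D restrictive medium | times = 4 h pre-incubation, 48 h exposure at 30 °C | technique = OD615 absorbance reading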

[3] = viability gain of MRP-1-high H69AR cells under doxorubicin, pilot screen, MRP-1 activator project, CellTiter-Glo, duplicate (AID 807); details: H69AR viability with doxorubicin, CellTiter-Glo luminescence; at 10 µM; hits give high values;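 note: compound pretreatment 18-22 h then 72 h combined with doxorubicin; 0% = doxorubicin alone and 100% = vehicle without doxorubicin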
[4] = growth suppression of PTEN-deleted HCT116, pilot screen, cell-based, HCT116 clonal line, CellTiter-Glo (AID 824;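 active = viability at or below 27.92% in each of two runs, the all-compound median minus 4 SD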;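 note: 0% = 20 µM Hyamine control and 100% = vehicle cell control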); details: 60 h, at 10 µM, hits give low values
[5] = inhibitors of the yeast RAM network, pilot screen, dse1pr::URA3 reporter, 5-FOA selection (AID 869;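 active = inhibition over a set limit, the all-compound mean plus 3 SD, in both replicate runs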;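 note: 0% = DMSO wells with no growth and 100% = 10 µM 1-NA-PP1 with full growth; RAM network block rescues cells from 5-FOA so hits raise OD615 growth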); details: S. cerevisiae dse1pr::URA3 5-FOA growth, OD615, 2 d; at 10 µM; hits give high values; strain carries analog-sensitive mutant Cbk1 kinase
[6] = RAM signaling pathway blockade in yeast – S. cerevisiae, Pdr1DBD-CYC8 efflux-inhibited sensitized strain, primary screen (AID 1298;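 active = RAM network inhibition above 8.4% in each of two replicates, 3 SD over the compound average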;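 note: 0% = DMSO untreated cells without growth and 100% = 10 µM 1-NA-PP1 full growth; higher means more yeast growth rescued from 5-FOA killing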); details: S. cerevisiae cbk1-as DSE1-URA3 strain, 5-FOA growth OD615, 2 d; at 50 µM; hits give high values

CCSc1nsc(SCC)c1C(N)=O
inactive: growth inhibition [1] -3.27% | growth inhibition [2] -11.2% | viability increase [3] -1.55% | viability [4] 102% | inhibition [5] 0.83% | RAM network inhibition [6] 1.14%

Cc1cccc(NC(=O)CS(=O)(=O)c2cn(C)c3ccccc23)c1C
inactive: growth inhibition [1] -8.09% | growth inhibition [2] -5.75% | viability increase [3] -3.27% | viability [4] 96.5% | inhibition [5] 1.46% | RAM network inhibition [6] 3.02%

Cc1cccc(N(C)C(=O)CCS(=O)(=O)c2cccc3nonc23)c1
inactive: growth inhibition [1] -5.82% | growth inhibition [2] 0.54% | viability increase [3] -4.98% | viability [4] 96.3% | inhibition [5] 1.06% | RAM network inhibition [6] 5.74%

CCCCNc1ncnc2c1cnn2-c1ccccc1
inactive: growth inhibition [1] -4.09% | growth inhibition [2] -11.2% | viability increase [3] -6.48% | viability [4] 32.4% | inhibition [5] 1.83% | RAM network inhibition [6] -0.15%

COCCCNC(=O)c1cn(C)c(=O)c2cc(OC)c(OC)cc12
inactive: growth inhibition [1] -8.69% | growth inhibition [2] -8.96% | viability increase [3] -2.69% | viability [4] 103% | inhibition [5] 1.8% | RAM network inhibition [6] 0.56%

CCSc1nc2ccccc2n1CC(=O)N1CCOCC1
inactive: growth inhibition [1] -4.23% | growth inhibition [2] 1.08% | viability increase [3] -3.2% | viability [4] 92.4% | inhibition [5] 0.915% | RAM network inhibition [6] 0.98%

CN(C)c1ccc(NC(=S)c2ccccn2)cc1
inactive: growth inhibition [1] 4.71% | growth inhibition [2] -11.2% | viability increase [3] -8.3% | viability [4] 47.2% | inhibition [5] 1.82% | RAM network inhibition [6] 3.01%

COc1ccc(C2C(C(=O)c3cccs3)=C(O)C(=O)N2c2nncs2)cc1 (stereo not given)
inactive: growth inhibition [1] -15.5% | growth inhibition [2] -14.4% | viability increase [3] -1.95% | viability [4] 102% | inhibition [5] 0.41% | RAM network inhibition [6] 2.46%

COc1cc2c(cc1NC(=O)c1ccco1)CCCC2
inactive: growth inhibition [1] 3.87% | growth inhibition [2] -4.68% | viability increase [3] -6.9% | viability [4] 81.1% | inhibition [5] 2.06% | RAM network inhibition [6] 2.56%

O=C(Oc1ccc(Cl)cc1)N1CCCCC1
inactive: growth inhibition [1] -8.34% | growth inhibition [2] 3.42% | viability increase [3] 0.94% | viability [4] 103% | inhibition [5] -0.1% | RAM network inhibition [6] 4.56%

COc1ccc(C2CC(=O)C(C=NCCO)=C(O)C2)cc1OC (stereo not given)
inactive: growth inhibition [1] -5.79% | growth inhibition [2] 4.22% | viability increase [3] 1.21% | viability [4] 105% | inhibition [5] -0.07% | RAM network inhibition [6] -0.41%

Cc1ccc(C(=O)NCCNC(=O)CN2CCCC2)cc1
inactive: growth inhibition [1] -7.48% | growth inhibition [2] 3.55% | viability increase [3] -0.66% | viability [4] 103% | inhibition [5] 2.21% | RAM network inhibition [6] 5.7%

Brc1ccc2ncnc(NCc3ccco3)c2c1
inactive: growth inhibition [1] 2.37% | growth inhibition [2] 13% | viability increase [3] -7.68% | viability [4] 35.5% | inhibition [5] 1.71% | RAM network inhibition [6] 4.76%

COc1ccc(NC2CS(=O)(=O)CC2NCc2ccco2)cc1 (stereo not given)
inactive: growth inhibition [1] 3.62% | growth inhibition [2] -15.4% | viability increase [3] -4.04% | viability [4] 96.2% | inhibition [5] 1.94% | RAM network inhibition [6] 4.2%

c1ccc(CSc2nnc3c(n2)OC(c2ccco2)Nc2ccccc2-3)cc1 (stereo not given)
inactive: growth inhibition [1] -10.6% | growth inhibition [2] 2.27% | viability increase [3] -4.19% | viability [4] 88.8% | inhibition [5] 0.38% | RAM network inhibition [6] 7.16%

COc1ccc(-c2nc(SC)n(C)c(=O)c2C#N)cc1OC
inactive: growth inhibition [1] -6.31% | growth inhibition [2] -12.2% | viability increase [3] -4.81% | viability [4] 87.9% | inhibition [5] 0.12% | RAM network inhibition [6] 9.22%

Cn1c(=O)oc2cc(S(=O)(=O)N3CCCC(C(=O)NCc4ccc5c(c4)OCO5)C3)ccc21 (stereo not given)
inactive: growth inhibition [1] -7.5% | growth inhibition [2] 6.97% | viability increase [3] -7.5% | viability [4] 36.4% | inhibition [5] 3.25% | RAM network inhibition [6] 8.39%

Cc1c(C)[n+](=O)c(-c2ccc(F)cc2)c(C)n1[O-]
inactive: growth inhibition [1] -1.22% | growth inhibition [2] 3.79% | viability increase [3] -3.29% | viability [4] 98.3% | inhibition [5] 0.535% | RAM network inhibition [6] 4.01%

Cc1c(C(=O)NCc2ccccc2)oc2ccc(S(=O)(=O)N3CCC4(CC3)OCCO4)cc12
inactive: growth inhibition [1] 5.31% | growth inhibition [2] 2.71% | viability increase [3] -4.5% | viability [4] 66.5% | inhibition [5] 3.6% | RAM network inhibition [6] 2.96%

Cc1ccc(N(CC(=O)NCc2ccco2)S(=O)(=O)c2ccccc2)cc1
inactive: growth inhibition [1] -10.9% | growth inhibition [2] -7.57% | viability increase [3] -4.6% | viability [4] 87.2% | inhibition [5] 1.1% | RAM network inhibition [6] 1.9%

O=c1c2cnn(-c3ccccc3)c2nc(-c2ccco2)n1-c1ccccc1
inactive: growth inhibition [1] -4.83% | growth inhibition [2] -7.2% | viability increase [3] -5.59% | viability [4] 55.4% | inhibition [5] 1.39% | RAM network inhibition [6] 8.81%

COc1cc(S(=O)(=O)N2CCCCCC2)c(OC)cc1Br
inactive: growth inhibition [1] 0.23% | growth inhibition [2] -10.7% | viability increase [3] -0.06% | viability [4] 77.4% | inhibition [5] -0.43% | RAM network inhibition [6] 5.23%

CCC(C)C1C(C#N)=C(N)Oc2n[nH]c(C)c21 (stereo not given)
inactive: growth inhibition [1] -0.17% | growth inhibition [2] 7.77% | viability increase [3] -7.71% | viability [4] 62.9% | inhibition [5] 0.79% | RAM network inhibition [6] 6.1%

Cc1cc(NC(=O)COC(=O)C2CCN(S(=O)(=O)c3ccc(Cl)cc3)CC2)no1
inactive: growth inhibition [1] 4.11% | growth inhibition [2] -2.37% | viability increase [3] -2.01% | viability [4] 98.9% | inhibition [5] 1.19% | RAM network inhibition [6] 1.38%

CCC(=O)Nc1sc2c(c1C#N)CC(C)(C)NC2(C)C
inactive: growth inhibition [1] -7.39% | growth inhibition [2] -4.29% | viability increase [3] 0.09% | viability [4] 100% | inhibition [5] 1.89% | RAM network inhibition [6] 0.46%

O=C(Nc1ccc(S(=O)(=O)N2CCOCC2)cc1)C1COc2ccccc2O1 (stereo not given)
inactive: growth inhibition [1] -6.88% | growth inhibition [2] -3.29% | viability increase [3] -1.63% | viability [4] 104% | inhibition [5] 0.055% | RAM network inhibition [6] 1.34%

CN(CC1CCCO1)S(=O)(=O)c1ccc(C(=O)Nc2nc3cc4c(cc3s2)OCO4)cc1 (stereo not given)
inactive: growth inhibition [1] -9.44% | growth inhibition [2] -15.3% | viability increase [3] -4.33% | viability [4] 35.8% | inhibition [5] 2.66% | RAM network inhibition [6] 4.04%

CC1(C)CC(=O)C=C(Nc2cc(-c3ccccc3)[nH]n2)C1
inactive: growth inhibition [1] -9.89% | growth inhibition [2] 3.12% | viability increase [3] -6.97% | viability [4] 93.4% | inhibition [5] -0.355% | RAM network inhibition [6] 2.78%

COc1ccc(OC)c(N(CC(=O)Nc2ccc3c(c2)OCO3)S(=O)(=O)c2ccccc2)c1
inactive: growth inhibition [1] -11.4% | growth inhibition [2] -2.2% | viability increase [3] -2.35% | viability [4] 67.9% | inhibition [5] 3.23% | RAM network inhibition [6] 9.99%

CCCCNC(=O)NS(=O)(=O)c1ccc(NS(=O)(=O)c2ccccc2)cc1
inactive: growth inhibition [1] -10.8% | growth inhibition [2] -7.74% | viability increase [3] -0.52% | viability [4] 98.4% | inhibition [5] 2.14% | RAM network inhibition [6] 4.35%

COc1ccc(CNC(=O)CSc2nnnn2-c2ccc(O)cc2)cc1
inactive: growth inhibition [1] -0.35% | growth inhibition [2] -9.08% | viability increase [3] -4.35% | viability [4] 98.6% | inhibition [5] 2.5% | RAM network inhibition [6] 3.74%

CCCC(=O)Nc1cccc(C(=O)Nc2nccs2)c1
inactive: growth inhibition [1] -9.54% | growth inhibition [2] 0.885% | viability increase [3] 0.65% | viability [4] 102% | inhibition [5] 0.285% | RAM network inhibition [6] 0.41%

Cc1c(-c2ccco2)[n+](=O)c2c(n1[O-])CCCCC2
inactive: growth inhibition [1] -4.97% | growth inhibition [2] -4.29% | viability increase [3] -1.32% | viability [4] 105% | inhibition [5] 1.32% | RAM network inhibition [6] 8.4%

COc1ccc(NC(=O)c2oc3ccccc3c2C)c(OC)c1
inactive: growth inhibition [1] -7.12% | growth inhibition [2] -1.27% | viability increase [3] -3.83% | viability [4] 96.1% | inhibition [5] 0.97% | RAM network inhibition [6] 7.99%

CCOCCCNC(=O)C(c1ccc(Cl)cc1)N1CCC2(CC1)OCCO2 (stereo not given)
inactive: growth inhibition [1] -11.4% | growth inhibition [2] -20.9% | viability increase [3] -1.08% | viability [4] 98% | inhibition [5] 1.17% | RAM network inhibition [6] 1.59%

C(=C\CSc1nnnn1-c1ccccc1)/CSc1nnnn1-c1ccccc1
inactive: growth inhibition [1] -9.57% | growth inhibition [2] -3.65% | viability increase [3] -1.58% | viability [4] 87.6% | inhibition [5] 3.83% | RAM network inhibition [6] 10%

COc1ccccc1CNC(=O)CCS(=O)(=O)c1cccs1
inactive: growth inhibition [1] -15.9% | growth inhibition [2] -3.45% | viability increase [3] -3.06% | viability [4] 103% | inhibition [5] 1.43% | RAM network inhibition [6] 0.82%

CCOC(=O)N1CCC(NC(=O)C(CC(C)C)NC(=O)C2CCCCC2)CC1 (stereo not given)
inactive: growth inhibition [1] -6.28% | growth inhibition [2] -1.08% | viability increase [3] -2.08% | viability [4] 100% | inhibition [5] 2.41% | RAM network inhibition [6] 1.8%

O=C(CN(C1CCCCC1)S(=O)(=O)c1ccccc1)N1CCCC1
inactive: growth inhibition [1] -9.43% | growth inhibition [2] -3.8% | viability increase [3] -2.08% | viability [4] 100% | inhibition [5] 0.885% | RAM network inhibition [6] 2.77%

Cc1oc(-c2cccc(Cl)c2)nc1CN1CCC(C(=O)N2CCN(c3ccccn3)CC2)CC1
active: viability [4] 27%
inactive: growth inhibition [1] -5.81% | growth inhibition [2] -1.31% | viability increase [3] -7.36% | inhibition [5] 0.99% | RAM network inhibition [6] 4.79%
